The values below come from PubChem BioAssay.

The nature of assay [1]: OD615 S. cerevisiae growth inhibition, permissive medium, pilot counter-assay, permissive growth control for S. cerevisiae lifespan shortening project (AID 705;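 active = growth inhibition above 25% in both replicates, a cutoff set 3 SD above the mean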). Particulars: OD615, 24 h, at 10 µM, active compounds read high. In short, it runs like this:
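System: Engineered DeaD yeast | Buffer or medium: SC raffinose/galactose permissive medium | Incubation: Cells pre-grown 4 h, then 24 h compound exposure, 30 °C humidified | Measured by: Absorbance (optical density) at 615 nm | Read-out: Reduction in yeast growth (OD615)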

Assay [2] can be described thus: Restrictive medium S. cerevisiae growth inhibition, OD615, pilot screen of yeast lifespan reduction project, restrictive growth control (AID 706;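 active = growth inhibition above a set limit, 3 SD over mean compound inhibition, in both replicates, cut at about 43% in these data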;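 note: modified DeaD lifespan yeast strain shifted to restrictive glucose medium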). Particulars: OD615, 48 h, at 10 µM, active compounds read high. The method in brief:
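Material: modified S. cerevisiae; Medium: glucose-based CSMM-D restrictive medium; Compound dosing: one concentration, 10 µM final, 0.25% DMSO; Incubation: 48 h compound exposure at 30 °C; Measured by: OD615.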

The nature of assay [3]: viability gain of MRP-1-high H69AR cells under doxorubicin, pilot screen, MRP-1 activator project, CellTiter-Glo, duplicate (AID 807;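 active = viability increase at or above a cutoff of the median across tested compounds plus 3 SD, cut at about 8.5% in these data, passing the limit was not always enough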;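 note: compound pretreatment 18-22 h then 72 h combined with doxorubicin; 0% = doxorubicin alone and 100% = vehicle without doxorubicin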). As to conditions: H69AR viability with doxorubicin, CellTiter-Glo luminescence; at 10 µM; active compounds read high.
Assay [4] can be described thus: growth suppression of beta-catenin knockout HCT116, pilot screen, human colon tumor cells (AID 823).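 Note: 0% = wells killed by 20 µM Hyamine and 100% = untreated DMSO cell wells.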 As to conditions: CellTiter-Glo, 60 h, at 10 µM, active compounds read low. Background: Cellular ATP, detected with luciferase, serves as a proxy for viable cell number.
A short description of assay [5]: growth suppression of PTEN-deleted HCT116, pilot screen, cell-based, HCT116 clonal line, CellTiter-Glo (AID 824;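 active = viability at or below 27.92% in each of two runs, the all-compound median minus 4 SD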;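 note: 0% = 20 µM Hyamine control and 100% = vehicle cell control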). As to conditions: 60 h, at 10 µM, active compounds read low.
Assay [6] can be described thus: inhibitors of the yeast RAM network, pilot screen, dse1pr::URA3 reporter, 5-FOA selection (AID 869;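 active = inhibition over a set limit, the all-compound mean plus 3 SD, in both replicate runs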;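 note: 0% = DMSO wells with no growth and 100% = 10 µM 1-NA-PP1 with full growth; RAM network block rescues cells from 5-FOA so hits raise OD615 growth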). As to conditions: S. cerevisiae dse1pr::URA3 5-FOA growth, OD615, 2 d; at 10 µM; active compounds read high; strain carries analog-sensitive mutant Cbk1 kinase.
The nature of assay [7]: RAM signaling pathway blockade in yeast – S. cerevisiae, Pdr1DBD-CYC8 efflux-inhibited sensitized strain, primary screen (AID 1298;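 active = RAM network inhibition above 8.4% in each of two replicates, 3 SD over the compound average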;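 note: 0% = DMSO untreated cells without growth and 100% = 10 µM 1-NA-PP1 full growth; higher means more yeast growth rescued from 5-FOA killing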). Particulars: S. cerevisiae cbk1-as DSE1-URA3 strain, 5-FOA growth OD615, 2 d; at 50 µM; active compounds read high.

Unmarked numbers belong to inactive results. Results filed as inconclusive are left out. Activity calls are given as the source filed them.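 Rule for the calls, unless noted: active = cell viability at or below a set limit in both duplicate runs, the limit being the all-compound median minus 4 SD (cut at about 23% in these data, passing the limit was not always enough); inconclusive = no clear call, values can overlap the other calls; inactive = the rest.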

Turning to `CCOC(=O)CSC1=C(C#N)C(c2ccc(C)s2)CC(=O)N1` (stereo unspecified), the values for the growth inhibition in assay [1] and in assay [2] were -9.3% and -13.3%, respectively. Besides, the viability increase in assay [3] is -5.84%. Moreover, the viability in assay [4] is 15.9% (active); in assay [5], 16% (active). In addition, in assay [6], the inhibition is 1.54%. The RAM network inhibition in assay [7] was 0.22%.

`CCS(=O)(=O)N1CCN(c2cccc(C)c2C)CC1`: the values for the growth inhibition in assay [1] and in assay [2] were -12.4% and -5.41%, respectively. The viability increase in assay [3] is -1.48%. In addition, the viability in assay [4] is 97.5%; in assay [5], 89.3%. In addition, the inhibition in assay [6] was 2.35%. Also, the RAM network inhibition in assay [7] was 4.29%.

As for `O=C(Cc1cc(=O)[nH]c(=O)[nH]1)N1CCC(Cc2ccccc2)CC1`, the growth inhibition in assay [1] was 0.795%; in assay [2] it was -5.47%. For the same molecule, the viability increase in assay [3] was -0.99%. For the same molecule, the viability in assay [4] was 96%; in assay [5] it was 94.2%. In addition, in assay [6], the inhibition is 1.33%. Further, the RAM network inhibition in assay [7] was 3.92%.

With `COc1ccc2nc(NC(=O)c3ccc4ncsc4c3)sc2c1`, the growth inhibition in assay [1] is 0.465%; in assay [2] it was 13%. Also, the viability increase in assay [3] is -3.84%. For the same molecule, the viability in assay [4] is 81.3%; in assay [5], 82.5%. Moreover, the inhibition in assay [6] is 3.54%. In addition, the RAM network inhibition in assay [7] is 8.79%.

For `CCCSc1nnc(Cn2c(=O)sc3ccccc32)n1-c1ccccc1`, the growth inhibition in assay [1] was -9.77%; in assay [2] it was 3.11%. Moreover, the viability increase in assay [3] was 1.4%. For the same molecule, the viability in assay [4] was 92.6%; in assay [5] it was 81.3%. Besides, in assay [6], the inhibition is 3.3%. In addition, in assay [7], the RAM network inhibition is 11%.

Regarding `Cn1c(CNC(=O)C(C)(C)C)nc2ccccc21`, the results for the growth inhibition in assay [1] and in assay [2] were -11.4% and -0.87%, respectively. For the same molecule, the viability increase in assay [3] is -3.97%. The results for the viability in assay [4] and in assay [5] were 101% and 93.1%, respectively. Further, the inhibition in assay [6] was 1.8%. Further, in assay [7], the RAM network inhibition is 2.73%.

For the molecule `COc1ccccc1N(CC(=O)Nc1ccccc1C)S(C)(=O)=O`, the figures for the growth inhibition in assay [1] and in assay [2] were -5.63% and -10.8%, respectively. For the same molecule, the viability increase in assay [3] was -3.72%. For the same molecule, the values for the viability in assay [4] and in assay [5] were 94.7% and 95.7%, respectively. Further, the inhibition in assay [6] is 1.12%. In assay [7], the RAM network inhibition was 1.62%.

`COCC(=O)Nc1cc(=O)n(C)c(=O)n1C`: the growth inhibition in assay [1] was -4.37%; in assay [2], -24.4%. For the same molecule, the viability increase in assay [3] is -1.62%. For the same molecule, the viability in assay [4] was 100%; in assay [5], 94.4%. In addition, the inhibition in assay [6] was 1.73%. In addition, the RAM network inhibition in assay [7] is -0.05%.

Regarding `Cc1[nH]n2c(=O)c3c(nc2c1-c1ccc(Cl)cc1)CCC3`, the values for the growth inhibition in assay [1] and in assay [2] were -14.1% and -8.77%, respectively. The viability increase in assay [3] is -2.32%. For the same molecule, the viability in assay [4] was 22.5% (active); in assay [5], 26.8% (active). For the same molecule, the inhibition in assay [6] was 1.88%. In addition, in assay [7], the RAM network inhibition is 6.65%.

In the case of `COc1ccccc1N1CCN(C(=O)C2CCN(S(=O)(=O)c3ccccc3)CC2)CC1`, the values for the growth inhibition in assay [1] and in assay [2] were -0.075% and 2.96%, respectively. Moreover, in assay [3], the viability increase is -1.42%. Also, the figures for the viability in assay [4] and in assay [5] were 92.6% and 95.6%, respectively. Besides, the inhibition in assay [6] is 1.07%. Also, in assay [7], the RAM network inhibition is 5.76%.

In the case of `COc1ccc(C)cc1NC(=O)CN(c1ccccc1F)S(C)(=O)=O`, the growth inhibition is -8.48% in assay [1] and -0.695% in assay [2]. The viability increase in assay [3] was -1.51%. Also, the viability in assay [4] was 94.6%; in assay [5] it was 103%. Also, the inhibition in assay [6] was -0.63%. Also, the RAM network inhibition in assay [7] was 0.32%.

In the case of `CC(N=C1NS(=O)(=O)c2ccccc21)c1ccccc1` (stereo unspecified), the growth inhibition in assay [1] is 0.11%; in assay [2], 1.27%. For the same molecule, the viability increase in assay [3] was 0.15%. For the same molecule, the results for the viability in assay [4] and in assay [5] were 103% and 96.2%, respectively. Besides, in assay [6], the inhibition was -0.16%. Further, the RAM network inhibition in assay [7] was 5.97%.

In the case of `COc1ccc(CCNC(=O)c2c(-c3ccccc3)noc2C)cc1OC`, the growth inhibition is 3.07% in assay [1] and -2.27% in assay [2]. For the same molecule, in assay [3], the viability increase was 0.19%. Moreover, the viability was 102% in assay [4] and 101% in assay [5]. The inhibition in assay [6] was 2.2%. Moreover, the RAM network inhibition in assay [7] is 0.43%.

With `Nc1ccc(-c2nc3ccc(N)cc3o2)cc1`, the growth inhibition in assay [1] is 0.07%; in assay [2], 7.21%. The viability increase in assay [3] was -1.18%. Besides, the viability in assay [4] was 100%; in assay [5], 86.8%. In addition, the inhibition in assay [6] is 3.98%. For the same molecule, the RAM network inhibition in assay [7] was 6.51%.

With `N#CC1=C(N)Oc2c(sc3ccccc23)C1c1ccco1` (stereo unspecified), the growth inhibition is -25.7% in assay [1] and -4.08% in assay [2]. The viability increase in assay [3] is -4.53%. For the same molecule, the viability was 63.3% in assay [4] and 65.2% in assay [5]. Moreover, the inhibition in assay [6] is 1.22%. In addition, the RAM network inhibition in assay [7] was -0.62%.

In the case of `Cc1[nH]n(-c2ccccc2)c(=O)c1S(=O)(=O)c1ccccc1`, the growth inhibition was -0.29% in assay [1] and -3.15% in assay [2]. The viability increase in assay [3] is 0.62%. The viability in assay [4] is 102%; in assay [5] it was 98.7%. In assay [6], the inhibition is 0.08%. The RAM network inhibition in assay [7] is 2.99%.

Take `O=C(Cn1cnc2c(nnn2-c2ccccc2)c1=O)NCc1ccco1`: the growth inhibition in assay [1] was 1.43%; in assay [2], 3.14%. Besides, the viability increase in assay [3] is -3.77%. Further, the figures for the viability in assay [4] and in assay [5] were 104% and 89.8%, respectively. In addition, in assay [6], the inhibition is 0.32%. Moreover, the RAM network inhibition in assay [7] was 0.83%.

In the case of `Cc1nn(C(=O)CN2C(=O)c3ccccc3C2=O)c(C)c1Br`, the growth inhibition in assay [1] is -4.13%; in assay [2] it was 3.1%. For the same molecule, in assay [3], the viability increase was -1.05%. Besides, the results for the viability in assay [4] and in assay [5] were 101% and 103%, respectively. Besides, the inhibition in assay [6] was 0.84%. Moreover, the RAM network inhibition in assay [7] is 4.29%.

As usually defined, the viability is a read-out of living cells in per cent, often relative to untreated cells. One may read the inhibition as the change of the read-out against control, counted positive when it falls.
